Drawing on ChEMBL document CHEMBL2069238, “Discovery of potent and selective rhodanine type IKKβ inhibitors by hit-to-lead strategy” (Bioorg Med Chem Lett, 2012), this text covers inhibition and IC50 for three molecules.

Molecules are shown by their SMILES.

Sequence of Mitogen-activated protein kinase 9 (P45984 whole entry): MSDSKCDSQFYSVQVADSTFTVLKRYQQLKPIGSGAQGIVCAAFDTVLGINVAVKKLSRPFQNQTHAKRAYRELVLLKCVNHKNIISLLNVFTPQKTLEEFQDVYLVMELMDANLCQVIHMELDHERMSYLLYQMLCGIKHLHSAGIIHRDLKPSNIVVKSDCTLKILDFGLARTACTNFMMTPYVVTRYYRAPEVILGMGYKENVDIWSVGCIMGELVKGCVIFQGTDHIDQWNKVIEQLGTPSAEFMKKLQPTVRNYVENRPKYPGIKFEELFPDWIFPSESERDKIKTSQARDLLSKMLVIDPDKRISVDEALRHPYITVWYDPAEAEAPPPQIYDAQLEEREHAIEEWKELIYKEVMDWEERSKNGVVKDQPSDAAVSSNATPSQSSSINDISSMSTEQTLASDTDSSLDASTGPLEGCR
Sequence of Mitogen-activated protein kinase 11 (Q15759 whole entry): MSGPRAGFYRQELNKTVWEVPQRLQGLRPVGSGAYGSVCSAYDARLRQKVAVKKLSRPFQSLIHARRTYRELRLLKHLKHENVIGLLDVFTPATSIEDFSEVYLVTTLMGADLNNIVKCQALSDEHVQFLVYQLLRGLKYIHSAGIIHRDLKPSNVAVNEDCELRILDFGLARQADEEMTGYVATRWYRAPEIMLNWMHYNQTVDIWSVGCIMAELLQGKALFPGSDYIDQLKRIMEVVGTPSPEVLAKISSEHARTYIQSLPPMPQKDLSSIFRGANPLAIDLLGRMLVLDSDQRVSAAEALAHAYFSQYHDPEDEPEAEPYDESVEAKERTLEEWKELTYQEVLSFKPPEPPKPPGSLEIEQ
Sequence of Mitogen-activated protein kinase 8 (P45983 whole entry): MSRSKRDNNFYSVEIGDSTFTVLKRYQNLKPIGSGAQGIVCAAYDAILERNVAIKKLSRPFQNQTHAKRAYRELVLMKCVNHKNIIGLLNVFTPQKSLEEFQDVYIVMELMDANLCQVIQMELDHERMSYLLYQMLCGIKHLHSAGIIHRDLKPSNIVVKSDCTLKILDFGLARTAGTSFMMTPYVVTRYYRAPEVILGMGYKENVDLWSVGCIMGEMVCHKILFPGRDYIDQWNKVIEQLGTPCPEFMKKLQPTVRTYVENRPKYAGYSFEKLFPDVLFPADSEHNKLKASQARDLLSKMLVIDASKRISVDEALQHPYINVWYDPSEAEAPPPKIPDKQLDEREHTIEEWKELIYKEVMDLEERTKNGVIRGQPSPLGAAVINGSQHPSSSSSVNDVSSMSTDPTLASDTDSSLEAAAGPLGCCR
Sequence of Mitogen-activated protein kinase 14 (Q16539 whole entry): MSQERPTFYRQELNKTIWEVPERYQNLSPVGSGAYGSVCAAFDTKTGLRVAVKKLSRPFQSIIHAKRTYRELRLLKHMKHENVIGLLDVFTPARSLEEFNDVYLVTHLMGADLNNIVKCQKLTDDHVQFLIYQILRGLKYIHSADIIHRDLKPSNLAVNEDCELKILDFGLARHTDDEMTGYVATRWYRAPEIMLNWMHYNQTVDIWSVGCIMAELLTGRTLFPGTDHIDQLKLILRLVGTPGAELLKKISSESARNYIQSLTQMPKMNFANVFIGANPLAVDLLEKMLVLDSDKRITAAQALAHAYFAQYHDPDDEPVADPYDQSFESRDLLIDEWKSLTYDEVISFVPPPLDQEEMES

For one assay, the target named is T1, Inhibitor of nuclear factor kappa-B kinase subunit beta (Homo sapiens) (UniProt O14920).
T1 sequence (whole entry): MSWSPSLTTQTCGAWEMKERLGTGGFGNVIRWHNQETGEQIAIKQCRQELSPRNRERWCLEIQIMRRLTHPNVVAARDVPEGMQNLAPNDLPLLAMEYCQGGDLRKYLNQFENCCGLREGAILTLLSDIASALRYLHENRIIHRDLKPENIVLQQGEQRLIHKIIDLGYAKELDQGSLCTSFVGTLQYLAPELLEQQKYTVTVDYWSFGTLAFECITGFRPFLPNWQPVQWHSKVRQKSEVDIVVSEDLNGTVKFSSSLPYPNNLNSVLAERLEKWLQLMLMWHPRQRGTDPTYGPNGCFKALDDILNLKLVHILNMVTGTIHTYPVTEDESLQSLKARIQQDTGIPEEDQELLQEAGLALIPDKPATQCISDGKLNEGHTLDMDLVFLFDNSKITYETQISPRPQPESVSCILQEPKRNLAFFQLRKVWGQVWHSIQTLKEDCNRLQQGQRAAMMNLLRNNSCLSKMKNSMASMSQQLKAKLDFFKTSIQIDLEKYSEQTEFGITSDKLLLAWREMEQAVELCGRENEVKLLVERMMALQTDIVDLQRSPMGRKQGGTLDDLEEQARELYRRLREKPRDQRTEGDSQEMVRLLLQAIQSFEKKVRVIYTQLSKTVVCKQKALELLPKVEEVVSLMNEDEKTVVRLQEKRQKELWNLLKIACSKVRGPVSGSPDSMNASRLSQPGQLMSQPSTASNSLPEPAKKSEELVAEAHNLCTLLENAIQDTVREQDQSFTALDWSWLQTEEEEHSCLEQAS
Description: Inhibition of IKKbeta using 5FAM-GRHDSGLDSMK-NH2 as substrate at 10 uM incubated for 10 mins prior to substrate addition by IMAP-TR-FRET assay.
In general, inhibition refers to the share of the control response that was lost under treatment. Turning to `CN1CCN(CCCOc2ccc(N3C(=O)/C(=C/c4ccc(Oc5ccc(C(N)=O)cc5)cc4)SC3=S)cc2)CC1`, the inhibition worked out at 90.1%.
The same measure, in the same setting: in the case of `CN1CCN(CCCOc2ccc(N3C(=O)/C(=C/c4ccc(Oc5cccc(C(N)=O)c5)cc4)SC3=S)cc2)CC1` it was 86.8%; in that of `NC(=O)c1ccc(Oc2ccc(/C=C3\SC(=S)N(c4ccc(OCCCN5CCCC5)cc4)C3=O)cc2)cc1`, 85.3%.

The next assay has as its target Mitogen-activated protein kinase 9 (Homo sapiens, UniProt P45984). Description: Inhibition of JNK2.
A word on the IC50: it is the concentration that inhibits the measured activity by half. Turning to `CN1CCN(CCCOc2ccc(N3C(=O)/C(=C/c4ccc(Oc5ccc(C(N)=O)cc5)cc4)SC3=S)cc2)CC1`, the IC50 is > 30 µM.
On the same count and under the same terms, in the case of `CN1CCN(CCCOc2ccc(N3C(=O)/C(=C/c4ccc(Oc5cccc(C(N)=O)c5)cc4)SC3=S)cc2)CC1` it was > 30 µM.
On the same count and under the same terms, in the case of `NC(=O)c1ccc(Oc2ccc(/C=C3\SC(=S)N(c4ccc(OCCCN5CCCC5)cc4)C3=O)cc2)cc1` it was > 30 µM.

The next assay has as its target Mitogen-activated protein kinase 8 (Homo sapiens, UniProt P45983). The assay is described as follows: Inhibition of JNK1.
Take `CN1CCN(CCCOc2ccc(N3C(=O)/C(=C/c4ccc(Oc5ccc(C(N)=O)cc5)cc4)SC3=S)cc2)CC1`: the IC50 is > 30 µM.
Same read-out and setting: as for `CN1CCN(CCCOc2ccc(N3C(=O)/C(=C/c4ccc(Oc5cccc(C(N)=O)c5)cc4)SC3=S)cc2)CC1`, the figure is > 30 µM.
On the same count and under the same terms, in the case of `NC(=O)c1ccc(Oc2ccc(/C=C3\SC(=S)N(c4ccc(OCCCN5CCCC5)cc4)C3=O)cc2)cc1` it was > 30 µM.

A further assay has as its target Mitogen-activated protein kinase 11 (Homo sapiens, UniProt Q15759). The assay is described as follows: Inhibition of MAPK p38beta.
On to `CN1CCN(CCCOc2ccc(N3C(=O)/C(=C/c4ccc(Oc5ccc(C(N)=O)cc5)cc4)SC3=S)cc2)CC1`, for which the IC50 is > 30 µM.
In the case of `CN1CCN(CCCOc2ccc(N3C(=O)/C(=C/c4ccc(Oc5cccc(C(N)=O)c5)cc4)SC3=S)cc2)CC1`, the IC50 was > 30 µM.
For the molecule `NC(=O)c1ccc(Oc2ccc(/C=C3\SC(=S)N(c4ccc(OCCCN5CCCC5)cc4)C3=O)cc2)cc1`, the IC50 was > 30 µM.

A further assay addresses Mitogen-activated protein kinase 14 (Homo sapiens, UniProt Q16539). The assay is described as follows: Inhibition of MAPK p38alpha.
Regarding `CN1CCN(CCCOc2ccc(N3C(=O)/C(=C/c4ccc(Oc5ccc(C(N)=O)cc5)cc4)SC3=S)cc2)CC1`, the IC50 is > 30 µM.
Same read-out and setting: in the case of `CN1CCN(CCCOc2ccc(N3C(=O)/C(=C/c4ccc(Oc5cccc(C(N)=O)c5)cc4)SC3=S)cc2)CC1` it was > 30 µM; in that of `NC(=O)c1ccc(Oc2ccc(/C=C3\SC(=S)N(c4ccc(OCCCN5CCCC5)cc4)C3=O)cc2)cc1`, > 30 µM.

For a further assay, the target named is T2, Inhibitor of nuclear factor kappa-B kinase subunit alpha (Homo sapiens, UniProt O15111).
T2 sequence (O15111 whole entry): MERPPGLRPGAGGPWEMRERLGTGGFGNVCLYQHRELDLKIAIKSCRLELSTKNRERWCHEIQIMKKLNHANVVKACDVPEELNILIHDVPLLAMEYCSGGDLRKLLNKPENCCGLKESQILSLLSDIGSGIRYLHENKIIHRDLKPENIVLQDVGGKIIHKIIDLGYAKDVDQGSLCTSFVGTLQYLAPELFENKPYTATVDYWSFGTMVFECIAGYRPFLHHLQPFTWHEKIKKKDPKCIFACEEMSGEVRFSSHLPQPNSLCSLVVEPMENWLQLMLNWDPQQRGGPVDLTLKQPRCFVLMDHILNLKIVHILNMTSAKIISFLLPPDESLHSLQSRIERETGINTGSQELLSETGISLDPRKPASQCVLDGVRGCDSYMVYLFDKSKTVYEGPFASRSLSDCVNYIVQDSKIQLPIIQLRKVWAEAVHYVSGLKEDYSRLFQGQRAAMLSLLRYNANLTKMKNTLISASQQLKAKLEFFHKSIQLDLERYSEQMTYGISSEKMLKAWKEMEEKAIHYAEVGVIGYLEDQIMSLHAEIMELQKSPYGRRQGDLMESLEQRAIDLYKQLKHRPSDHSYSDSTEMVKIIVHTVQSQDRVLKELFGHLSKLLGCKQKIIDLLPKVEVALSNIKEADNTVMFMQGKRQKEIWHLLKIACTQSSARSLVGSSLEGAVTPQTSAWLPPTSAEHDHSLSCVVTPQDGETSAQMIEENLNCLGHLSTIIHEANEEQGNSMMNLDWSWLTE
Description: Inhibition of IKKalpha.
On to `CN1CCN(CCCOc2ccc(N3C(=O)/C(=C/c4ccc(Oc5ccc(C(N)=O)cc5)cc4)SC3=S)cc2)CC1`, for which the IC50 is > 30 µM.
The same measure, in the same setting: as for `CN1CCN(CCCOc2ccc(N3C(=O)/C(=C/c4ccc(Oc5cccc(C(N)=O)c5)cc4)SC3=S)cc2)CC1`, the figure is > 30 µM; as for `NC(=O)c1ccc(Oc2ccc(/C=C3\SC(=S)N(c4ccc(OCCCN5CCCC5)cc4)C3=O)cc2)cc1`, > 30 µM.

The target of a further assay is Mitogen-activated protein kinase 10 (Homo sapiens, UniProt P53779). Description: Inhibition of JNK3.
Sequence of Mitogen-activated protein kinase 10 (P53779 whole entry): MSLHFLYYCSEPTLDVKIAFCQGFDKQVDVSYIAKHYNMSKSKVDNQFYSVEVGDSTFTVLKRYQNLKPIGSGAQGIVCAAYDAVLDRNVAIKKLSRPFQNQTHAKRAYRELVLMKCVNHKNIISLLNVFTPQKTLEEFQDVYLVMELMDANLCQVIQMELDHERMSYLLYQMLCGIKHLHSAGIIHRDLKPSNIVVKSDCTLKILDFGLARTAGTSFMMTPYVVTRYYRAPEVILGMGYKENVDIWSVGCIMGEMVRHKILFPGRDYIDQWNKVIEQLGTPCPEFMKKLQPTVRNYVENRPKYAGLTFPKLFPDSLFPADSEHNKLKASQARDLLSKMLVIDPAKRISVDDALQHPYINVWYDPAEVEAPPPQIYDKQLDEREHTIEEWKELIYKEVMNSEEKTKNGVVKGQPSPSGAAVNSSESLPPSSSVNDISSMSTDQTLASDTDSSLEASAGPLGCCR
For `CN1CCN(CCCOc2ccc(N3C(=O)/C(=C/c4ccc(Oc5ccc(C(N)=O)cc5)cc4)SC3=S)cc2)CC1`, the IC50 was > 30 µM.
Still for that read-out and setting: as for `CN1CCN(CCCOc2ccc(N3C(=O)/C(=C/c4ccc(Oc5cccc(C(N)=O)c5)cc4)SC3=S)cc2)CC1`, the figure is > 30 µM; as for `NC(=O)c1ccc(Oc2ccc(/C=C3\SC(=S)N(c4ccc(OCCCN5CCCC5)cc4)C3=O)cc2)cc1`, > 30 µM.

The target in another assay is T3, Inhibitor of nuclear factor kappa-B kinase subunit beta (Homo sapiens, UniProt O14920).
T3 sequence (O14920 whole entry): T1 sequence (whole entry)
The assay is described as follows: Inhibition of IKKbeta using 5FAM-GRHDSGLDSMK-NH2 as substrate incubated for 10 mins prior to substrate addition by IMAP-TR-FRET assay. On the technique in general: TR-FRET usually uses a lanthanide donor and a delayed reading to cut background.
In turn, `CN1CCN(CCCOc2ccc(N3C(=O)/C(=C/c4ccc(Oc5ccc(C(N)=O)cc5)cc4)SC3=S)cc2)CC1` displayed an IC50 of 0.35 µM.
On the same count and under the same terms, in the case of `CN1CCN(CCCOc2ccc(N3C(=O)/C(=C/c4ccc(Oc5cccc(C(N)=O)c5)cc4)SC3=S)cc2)CC1` it was 1.5 µM; in that of `NC(=O)c1ccc(Oc2ccc(/C=C3\SC(=S)N(c4ccc(OCCCN5CCCC5)cc4)C3=O)cc2)cc1`, 1.5 µM.

A further assay deals with T1, Inhibitor of nuclear factor kappa-B kinase subunit beta (Homo sapiens). Description: Inhibition of IKKbeta in human HeLa cells assessed as inhibition of TPA-induced NFkappaB activation at 10 uM incubated for 1 hr prior to TPA-challenge measured after 8 hrs by luciferase reporter gene assay. It counts as cell-based. An outline of the steps: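 HeLa cells transfected with an NF-κB luciferase reporter plasmid, pre-treated with inhibitor for 1 h, then stimulated with TPA (50 ng/mL) for 8 h. Luciferase activity normalized to protein content of each extract, expressed as relative luciferase units per mg versus non-treated cells; n = 3.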
A general note: In a reporter assay the amount or activity of a reporter protein is the signal.
Regarding `CN1CCN(CCCOc2ccc(N3C(=O)/C(=C/c4ccc(Oc5ccc(C(N)=O)cc5)cc4)SC3=S)cc2)CC1`, the inhibition amounted to 65.4%.
Same read-out and setting: as for `CN1CCN(CCCOc2ccc(N3C(=O)/C(=C/c4ccc(Oc5cccc(C(N)=O)c5)cc4)SC3=S)cc2)CC1`, the figure is 64.7%; as for `NC(=O)c1ccc(Oc2ccc(/C=C3\SC(=S)N(c4ccc(OCCCN5CCCC5)cc4)C3=O)cc2)cc1`, 58.5%.

For another assay, the target named is T4, Inhibitor of nuclear factor kappa-B kinase subunit beta (Mus musculus, UniProt O88351).
T4 sequence (O88351 whole entry): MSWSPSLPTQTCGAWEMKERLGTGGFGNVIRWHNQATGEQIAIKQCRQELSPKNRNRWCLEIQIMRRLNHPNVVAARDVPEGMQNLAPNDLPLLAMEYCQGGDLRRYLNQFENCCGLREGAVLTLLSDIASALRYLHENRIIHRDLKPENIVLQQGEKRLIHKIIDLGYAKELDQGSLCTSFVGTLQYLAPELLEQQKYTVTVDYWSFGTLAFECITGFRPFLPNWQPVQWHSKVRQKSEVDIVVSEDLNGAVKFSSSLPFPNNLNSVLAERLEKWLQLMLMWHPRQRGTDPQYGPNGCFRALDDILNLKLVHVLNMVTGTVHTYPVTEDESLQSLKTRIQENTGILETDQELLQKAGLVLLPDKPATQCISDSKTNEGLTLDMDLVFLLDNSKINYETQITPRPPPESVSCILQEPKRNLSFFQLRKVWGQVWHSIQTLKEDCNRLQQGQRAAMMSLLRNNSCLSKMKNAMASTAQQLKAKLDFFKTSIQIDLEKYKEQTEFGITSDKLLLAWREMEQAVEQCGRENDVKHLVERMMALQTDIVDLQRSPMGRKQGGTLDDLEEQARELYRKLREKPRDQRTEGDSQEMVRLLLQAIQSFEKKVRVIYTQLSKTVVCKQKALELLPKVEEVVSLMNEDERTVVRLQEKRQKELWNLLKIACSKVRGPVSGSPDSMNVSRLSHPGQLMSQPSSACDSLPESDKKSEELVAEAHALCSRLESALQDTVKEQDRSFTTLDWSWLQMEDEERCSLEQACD
The assay is described as follows: Inhibition of IKKbeta in mouse CIA model splenocytes assessed as inhibition of TNFalpha production after 72 hrs by ELISA. It counts as cell-based. The essentials: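 Spleens from collagen type II-immunized mice were taken 8 weeks after primary immunization. Red cells were lysed with 0.83% ammonium chloride, and cells were strained and resuspended in RPMI 1640 at 1 × 10^6 cells/well, then exposed to inhibitor for 72 h. Supernatant TNFα was measured by sandwich ELISA with an alkaline phosphatase chromogenic read at 405 nm, quantified against a recombinant murine TNFα standard curve.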
Turning to `CN1CCN(CCCOc2ccc(N3C(=O)/C(=C/c4ccc(Oc5ccc(C(N)=O)cc5)cc4)SC3=S)cc2)CC1`, the IC50 turned out to be 2 µM.
Take `CN1CCN(CCCOc2ccc(N3C(=O)/C(=C/c4ccc(Oc5cccc(C(N)=O)c5)cc4)SC3=S)cc2)CC1`: the IC50 was 5 µM.
For the molecule `NC(=O)c1ccc(Oc2ccc(/C=C3\SC(=S)N(c4ccc(OCCCN5CCCC5)cc4)C3=O)cc2)cc1`, the concentration for half-maximal inhibition (IC50) is 5 µM.
